The record followed here is ChEMBL document CHEMBL5325493, “Discovery of AD258 as a Sigma Receptor Ligand with Potent Antiallodynic Activity” (J Med Chem, 2023).

Active and inactive are the calls of the source. The calls are words filed in the database; no cut-off is given here.

Series [1] concerns the target Sigma non-opioid intracellular receptor 1 (Homo sapiens, UniProt Q99720). As to the kind of experiment: Binding affinity to S1R (unknown origin). The essentials: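 Rat liver homogenates from male Sprague Dawley rats in 50 mM Tris pH 8. […] Incubated 120 min at 37 °C, then filtration and scintillation counting. Ki is the mean ± SD of at least two experiments in duplicate.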

The target in series [2] is Sigma intracellular receptor 2 (Homo sapiens, UniProt Q5BJF2). As to the kind of experiment: Binding affinity to S2R (unknown origin).
Sequence of Sigma intracellular receptor 2 (Q5BJF2 whole entry): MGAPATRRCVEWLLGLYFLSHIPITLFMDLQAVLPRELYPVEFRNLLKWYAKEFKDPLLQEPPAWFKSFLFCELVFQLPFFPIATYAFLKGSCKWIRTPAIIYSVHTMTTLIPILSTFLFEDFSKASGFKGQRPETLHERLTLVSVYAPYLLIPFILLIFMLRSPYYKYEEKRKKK
Series [3] in a line: Cytotoxicity against HCE cells assessed as reduction in cell viability at above 20 uM incubated for 1 hr by MTT assay. Type of series: toxicity, cell-based. Particulars: human. In a few lines: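 HCE cells in MEM with 10% FBS, grown to 80–90% confluence. Exposed to compounds in free medium for 20 h. MTT (5 mg/mL in PBS, 1:5 of medium volume) then added for 1 h; formazan dissolved in DMSO and read at 540 nm. Viability expressed as % of untreated cells; three independent experiments.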

Series [4] deals with Cannabinoid receptor 1 (Homo sapiens) (UniProt P21554). As to the kind of experiment: Inhibition of CB1 (unknown origin) at 1 uM relative to control. In a few lines:
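Membranes from rat Chem-1 cells expressing human recombinant CB1, 5 µg per sample, in modified HEPES pH 7.4. […] Nonspecific binding with 10 µM CP 55,940. Compound tested at 1 µM; filtration and counting of specifically bound radioligand.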

Series [5] addresses Mu-type opioid receptor (Homo sapiens) (UniProt P35372). As to the kind of experiment: Inhibition of MOR (unknown origin) at 1 uM relative to control.
Series [6] concerns Mus musculus. As to the kind of experiment: Anti-allodynic activity against capsaicin-induced wild type CD1 mouse allodynia model assessed as reversal of capsaicin induced hypersensitivity by measuring latency value at 1.25 mg/kg, sc preincubated for 5 with […] followed by compound addition for 30 mins prior to capsaicin stimulation. Type of series: functional, organism-based.

The nature of series [7]: Toxicity in wild type CD1 mouse assessed as effect on motor coordination at 1.25 mg/kg, sc measured upto 240 mins by rotarod test. Type of series: organism-based. Particulars: in vivo, time < 240 hrs. In a few lines:
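Female CD1 mice on rotarod; latency to fall recorded immediately before and at several times over 4 h after s.c. dosing. Vehicle was 5% DMSO in saline; pregabalin 60 mg/kg s.c. served as the motor-deficit control. Mean ± SEM from 6–7 animals, analysed by 2-way repeated-measures ANOVA with Student–Newman–Keuls test.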

Series [8] concerns the target Kappa-type opioid receptor (Homo sapiens) (UniProt P41145). As to the kind of experiment: Inhibition of KOR (unknown origin) at 1 uM relative to control. In a few lines: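 Nonspecific binding defined with 10 µM naloxone. Filtration through PEI-presoaked filters, then scintillation counting.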
Series [9] is described as follows: Cytotoxicity against HCE cells at 50 to 100 uM […] by LDH assay. Type of series: toxicity, cell-based. Particulars: human, 1.25 h, dose 50-100 µM.
Series [10] addresses Cannabinoid receptor 2 (Homo sapiens) (UniProt P34972). As to the kind of experiment: Inhibition of CB2 (unknown origin) at 1 uM relative to control. In a few lines: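 Membranes from CHO-K1 cells expressing human CB2, 30 µg per sample, in modified HEPES pH 7.0. […] Nonspecific binding with 10 µM R(+)-WIN-55,212-2. Compound tested at 1 µM; bound radioligand counted after filtration.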

Series [11] deals with Mus musculus. Description: Anti-allodynic activity against capsaicin-induced wild type CD1 mouse allodynia model assessed as reversal of capsaicin induced hypersensitivity by measuring latency value at 0.6 to 1.25 mg/kg, sc preincubated for 30 mins followed by capsaicin addition (reference value: 13.51 +/- 1.93 sec). Type of series: functional, organism-based. The note with it: dose 0.6-1.25 mg/kg.

For series [12], the target named is Delta-type opioid receptor (Homo sapiens) (UniProt P41143). As to the kind of experiment: Inhibition of DOR (unknown origin) at 1 uM relative to control.
Sequence of Delta-type opioid receptor (Homo sapiens) (P41143 whole entry): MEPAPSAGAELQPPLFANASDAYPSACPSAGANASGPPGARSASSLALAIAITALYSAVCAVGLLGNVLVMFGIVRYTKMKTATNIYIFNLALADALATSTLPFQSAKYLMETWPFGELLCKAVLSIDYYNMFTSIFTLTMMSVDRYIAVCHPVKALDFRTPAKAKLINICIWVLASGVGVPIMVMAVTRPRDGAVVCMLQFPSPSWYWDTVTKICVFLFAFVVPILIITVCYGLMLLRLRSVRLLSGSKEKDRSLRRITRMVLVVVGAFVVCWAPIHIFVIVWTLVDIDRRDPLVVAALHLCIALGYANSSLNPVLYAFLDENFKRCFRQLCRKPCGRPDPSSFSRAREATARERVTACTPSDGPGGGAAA
Series [13] has as its system Mus musculus. Description: Anti-allodynic activity against capsaicin-induced d sc dosed wild type CD1 mouse allodynia model assessed as reversal of capsaicin induced hypersensitivity by measuring latency value preincubated for 30 mins followed by capsaicin addition (reference value: 13.51 +/- 1.93 sec). Particulars: dose 10-40 mg/kg. Type of series: functional.
The subject of series [14] is Mus musculus. Description: Anti-allodynic activity against capsaicin-induced wild type CD1 mouse allodynia model assessed as reversal of capsaicin induced hypersensitivity by measuring latency value at 20 mg/kg, sc preincubated for 5 with […] followed by compound addition for 30 mins prior to capsaicin stimulation. Type of series: functional, organism-based.
Series [15] can be described thus: Cytotoxicity against HCE cells assessed as reduction in cell viability at 100 uM […] by MTT assay. Type of series: toxicity, cell-based. The note with it: human.
Series [16] has as its system Mus musculus. As to the kind of experiment: Anti-allodynic activity against capsaicin-induced wild type CD1 mouse allodynia model assessed as reversal of capsaicin induced hypersensitivity by measuring latency value at 5 mg/kg, sc preincubated for 30 mins followed by capsaicin addition (reference value: 13.51 +/- 1.93 sec). Type of series: functional, organism-based.

For series [17], the system named is Mus musculus. Description: Anti-allodynic activity against capsaicin-induced wild type CD1 mouse allodynia model assessed as reversal of capsaicin induced hypersensitivity by measuring latency value at 10 mg/kg, sc preincubated for 5 with […] followed by compound addition for 30 mins prior to capsaicin stimulation. Type of series: functional, organism-based.

The test system of series [18] is Mus musculus. As to the kind of experiment: Anti-allodynic activity against capsaicin-induced wild type CD1 mouse allodynia model assessed as reversal of capsaicin induced hypersensitivity by measuring latency value at 40 mg/kg, sc preincubated for 5 with […] followed by compound addition for 30 mins prior to capsaicin stimulation. Type of series: functional, organism-based. The essentials: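 Female CD1 mice, 25–30 g, acclimated at least 1 week. Mechanical allodynia induced by intraplantar capsaicin; read-out is response latency to mechanical stimulation of the paw. Compound given s.c.; the S1R agonist PRE-084 (32 mg/kg, s.c.) was co-administered to test reversal. Values are mean ± SEM from 6–9 animals per group.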

Series [19] deals with Sigma non-opioid intracellular receptor 1 (Rattus norvegicus) (UniProt Q9R0C9). Description: Selectivity ratio of Ki for binding affinity to rat liver homogenate S1R incubated for 2 hrs in absence of phenytoin to Ki for binding affinity to rat liver homogenate S1R incubated for 2 hrs in presence of phenytoin. Type of series: tissue-based.
Sequence of Sigma non-opioid intracellular receptor 1 (Rattus norvegicus) (Q9R0C9 whole entry): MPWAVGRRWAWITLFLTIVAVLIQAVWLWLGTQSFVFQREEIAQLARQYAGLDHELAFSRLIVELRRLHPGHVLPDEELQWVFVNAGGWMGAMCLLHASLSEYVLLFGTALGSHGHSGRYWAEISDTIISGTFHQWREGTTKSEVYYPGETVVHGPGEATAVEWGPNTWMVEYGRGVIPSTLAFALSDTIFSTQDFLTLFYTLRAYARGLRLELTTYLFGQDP
The target of series [20] is Sigma non-opioid intracellular receptor 1 (Rattus norvegicus, UniProt Q9R0C9). Description: Displacement of [3H]-(+)-pentazocine from rat liver homogenate S1R incubated for 120 mins by liquid scintillation counting method. Type of series: tissue-based.
Sequence of Sigma non-opioid intracellular receptor 1 (Rattus norvegicus, UniProt Q9R0C9) (Q9R0C9 whole entry): as above
Series [21] in a line: Toxicity in wild type CD1 mouse assessed as effect on motor coordination at 60 mg/kg, sc measured upto 240 mins by rotarod test. Type of series: organism-based. The note with it: in vivo, 4 h. The essentials: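 Female CD1 mice, 25–30 g. Latency to fall from the rotarod was recorded immediately before and several times after s.c. dosing, over 4 h; vehicle was DMSO 5% in saline. Mean ± SEM from 6–7 animals; 2-way repeated measures ANOVA followed by Student–Newman–Keuls test against time 0.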

Sequence of Sigma non-opioid intracellular receptor 1 (Homo sapiens, UniProt Q99720) (Q99720 whole entry): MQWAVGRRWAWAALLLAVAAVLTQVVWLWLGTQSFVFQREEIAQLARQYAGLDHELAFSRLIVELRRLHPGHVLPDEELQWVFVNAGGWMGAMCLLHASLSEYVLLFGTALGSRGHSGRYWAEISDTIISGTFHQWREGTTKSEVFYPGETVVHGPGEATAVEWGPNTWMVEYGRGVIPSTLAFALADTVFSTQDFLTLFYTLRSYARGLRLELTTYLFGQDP
Sequence of Cannabinoid receptor 1 (Homo sapiens) (P21554 whole entry): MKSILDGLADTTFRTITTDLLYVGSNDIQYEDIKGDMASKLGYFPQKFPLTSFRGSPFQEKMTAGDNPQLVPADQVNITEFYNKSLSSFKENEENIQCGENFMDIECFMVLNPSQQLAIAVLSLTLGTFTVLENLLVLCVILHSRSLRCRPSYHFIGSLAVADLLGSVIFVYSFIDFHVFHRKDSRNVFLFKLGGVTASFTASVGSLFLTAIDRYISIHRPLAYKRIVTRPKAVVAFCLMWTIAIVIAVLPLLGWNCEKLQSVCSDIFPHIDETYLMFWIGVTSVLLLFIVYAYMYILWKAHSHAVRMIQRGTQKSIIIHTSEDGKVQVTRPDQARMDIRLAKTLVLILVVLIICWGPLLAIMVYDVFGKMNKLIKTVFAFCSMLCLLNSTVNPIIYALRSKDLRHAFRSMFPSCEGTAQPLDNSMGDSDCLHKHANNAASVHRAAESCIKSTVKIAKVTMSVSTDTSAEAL
Sequence of Mu-type opioid receptor (Homo sapiens) (P35372 whole entry): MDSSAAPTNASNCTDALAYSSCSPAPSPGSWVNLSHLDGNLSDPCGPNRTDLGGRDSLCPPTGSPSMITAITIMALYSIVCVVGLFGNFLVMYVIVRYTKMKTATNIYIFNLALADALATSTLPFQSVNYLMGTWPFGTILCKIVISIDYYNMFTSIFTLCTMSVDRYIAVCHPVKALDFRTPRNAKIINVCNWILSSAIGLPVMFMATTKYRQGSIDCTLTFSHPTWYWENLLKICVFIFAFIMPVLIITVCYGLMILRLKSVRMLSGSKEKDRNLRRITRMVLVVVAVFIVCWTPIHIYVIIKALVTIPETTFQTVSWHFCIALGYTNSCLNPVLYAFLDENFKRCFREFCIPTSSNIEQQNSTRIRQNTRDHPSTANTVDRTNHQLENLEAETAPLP
Sequence of Cannabinoid receptor 2 (Homo sapiens) (P34972 whole entry): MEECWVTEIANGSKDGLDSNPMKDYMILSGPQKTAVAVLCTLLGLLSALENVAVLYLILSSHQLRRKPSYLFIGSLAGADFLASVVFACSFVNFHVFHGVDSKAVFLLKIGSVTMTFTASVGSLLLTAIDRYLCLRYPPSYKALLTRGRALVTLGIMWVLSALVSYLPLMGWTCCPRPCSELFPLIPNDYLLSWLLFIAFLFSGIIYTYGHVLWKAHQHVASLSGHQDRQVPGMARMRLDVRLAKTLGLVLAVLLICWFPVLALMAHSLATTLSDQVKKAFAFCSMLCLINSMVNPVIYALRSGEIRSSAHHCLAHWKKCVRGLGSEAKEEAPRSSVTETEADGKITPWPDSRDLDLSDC
Sequence of Kappa-type opioid receptor (Homo sapiens) (P41145 whole entry): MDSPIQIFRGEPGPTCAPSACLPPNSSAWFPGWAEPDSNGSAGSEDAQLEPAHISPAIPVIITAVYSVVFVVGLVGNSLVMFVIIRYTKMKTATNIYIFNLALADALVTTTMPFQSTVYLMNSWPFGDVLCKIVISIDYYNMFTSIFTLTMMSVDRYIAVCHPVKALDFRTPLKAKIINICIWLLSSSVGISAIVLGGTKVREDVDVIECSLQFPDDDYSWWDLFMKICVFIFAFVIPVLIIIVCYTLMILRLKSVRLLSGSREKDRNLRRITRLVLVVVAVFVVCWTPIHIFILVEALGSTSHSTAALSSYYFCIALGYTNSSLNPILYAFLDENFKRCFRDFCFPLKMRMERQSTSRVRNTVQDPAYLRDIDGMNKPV

For the compound `COC1Cc2ccccc2C2(CCC(N(C)CC3CCCCC3)CC2)O1` (stereo not given), the Ki in [1] is 1.9 nM; in [2] it was 12 nM.
Turning to `Cl.O=C(OCCN1CCOCC1)C1(c2ccccc2)CCCCC1`, in series [3], the Activity result was “Toxic”.
Turning to `c1ccc(CN2CCC3(CC2)OCC(c2ccccc2)CO3)cc1`, the results for the Ki in series [1] and in series [2] were 0.013 nM and 813 nM, respectively.
Regarding `N#Cc1ccc(N2CCC3(CCN(CCc4ccccc4)C3)C2)cc1` (stereo not given), the inhibition in [4], in series [5], in series [8], in series [10] and in [12] was under 50% each time. The outcome in the series on Mus musculus [6] was inactive. The Activity result was “Non-Toxic” in series [7]; “Toxic” in series [9]; “Dose-Dependent Effect” in the series with Mus musculus [13]; 100% in the series on Mus musculus [13] (0.5 h, at 10 to 40 mg/kg). Also, the outcome in the series on Mus musculus [11] was Active.
As to `c1ccc(CCN2CCC3(CCN(c4ccccc4)C3)C2)cc1` (stereo not given), in the series on Mus musculus [14], the outcome was inactive. The Activity entry was “Toxic” in [9], “Toxic” in series [3], “Toxic” in [15] and “Dose-Dependent Effect” in the series on Mus musculus [13].
With `c1ccc(CN2CCC3(CCc4ccccc4S3)CC2)cc1`, the Ki is 9.2 nM in [1] and 6.4 nM in series [2].
As for `O=[N+]([O-])c1ccc(N2CCC3(CCN(CCc4ccccc4)C3)C2)cc1` (stereo not given), the outcome with Mus musculus [16] was Active. Also, the Activity in series [15] was 50%; in the series on Mus musculus [13], “Dose-Dependent Effect”; in the series on Mus musculus [13] (0.5 h, at 10 to 40 mg/kg) it was 100%. The result with Mus musculus [17] was inactive.
As to `O=C(Cc1ccc(Cl)c(Cl)c1)N1CCC2(CCN(CCc3ccccc3)C2)C1` (stereo not given), the Activity result with Mus musculus [13] is “Dose-Dependent Effect”; with Mus musculus [13] (0.5 h, at 10 to 40 mg/kg), 100%. Also, the result with Mus musculus [18] was inactive.
With `CN1CCN(CCc2ccc(Cl)c(Cl)c2)CC1`, the result in the series with Mus musculus [18] was inactive.
Turning to `c1ccc(CCN2CCC3(CCN(CCc4ccccc4)C3)C2)cc1`, the outcome in the series on Mus musculus [14] was inactive. Also, the Activity result in series [9] is “Toxic”; in [3], “Toxic”; in series [15], “Toxic”; with Mus musculus [13], “Dose-Dependent Effect”.
For the compound `C=CCN1CC[C@@]2(C)C[C@@H]1Cc1ccc(O)cc12`, the Ratio Ki in series [19] was found to be 5.8.
In turn, `c1ccc2c(c1)Nc1ccccc1S2` [PHENOTHIAZINE] had a Ki in series [20] of 4.3 nM.
With `CC(C)C[C@H](CN)CC(=O)O` [PREGABALIN], in [21], the Activity result was “Toxic”.
